Source: PMC6045486 (ACS Omega, 2018)

How the values were obtained:
MCF7 cells [1] = experiment: Intracellular redox state: ratio of GSH and GSSG in MCF7 cells; assay type: cell-based, human; settings: MCF7, 25 μM, 48 h
How it was run: (§1)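 MCF7 cells were grown in DMEM with 10% FBS at 37 °C and 5% CO2, then exposed to 25 μM test compound (0.1% DMSO) for 48 h. Lysates were made in CelLytic M with protease inhibitor cocktail. About 100 μg protein was used for GSH, GSSG, GPx, GST and GR determinations, with protein measured by Bradford. Mean ± SEM, n = 3, versus DMSO control.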

Chemical stability [2] = assay type: physicochemical; settings: 10 μM, phosphate buffer pH 7.4, 1% DMSO, 37 °C, within 1 h
CHO cells [3] = experiment: Radiation-induced micronuclei assay and NDI in CHO cells; assay type: cell-based, Chinese Hamster; settings: 4 Gy; for reduction in radiation-induced micronuclei formation: pretreatment 2 h, 18 h postirradiation
How it was run: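 CHO cells were pretreated with test compound (2.5–10 μM; 10 μM for NDI) for 2 h, washed with PBS and placed in serum-free medium. They were given 4 Gy ⁶⁰Co γ-rays at 1 Gy/min, then returned to 10% FBS. Cytochalasin B (4 μg/mL) was present for 18 h, and cells were stained with acridine orange. Micronuclei were scored in 500 binucleated cells. NDI was calculated from counts of mono- to tetranucleated cells among ≥500 viable cells.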

[4] = test system: glutathione S-transferase (GST); experiment: GST activity level in MCF7 cells; assay type: cell-based, human; settings: MCF7, 25 μM, 48 h
How it was run: as §1

[5] = test system: γ-glutamyl-cysteine ligase (γ-GCL); experiment: mRNA expression of γ-GCL by RT-PCR in MCF7 cells; assay type: cell-based, human; settings: MCF7, 25 μM, 48 h
How it was run: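 MCF7 cells were exposed to 25 μM test compound for 48 h. Total RNA was extracted with TRI reagent, and about 2 μg was reverse-transcribed. SYBR Green real-time PCR used γ-GCL-specific primers. CT values were normalised to β-actin and expression expressed relative to control. Mean ± SEM, n = 3.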

A549 cells = experiment: MTT cytotoxicity assay, A549; assay type: cell-based, human; settings: read-out: IC50 (half maximal concentration to inhibit proliferation by 50%), 48 h
How it was run: (§2)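 Cells kept in DMEM with 10% FBS and penicillin/streptomycin at 37 °C in 5% CO2. About 2 × 10^3 cells per well, 12 h attachment, then test compound at 5–100 μM (from DMSO stock; 0.1% DMSO final) for 48 h. MTT absorbance read at 570 nm, with % cytotoxicity relative to the 0.1% DMSO control. Mean ± SEM, n = 3.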

[6] = test system: glutathione peroxidase (GPx); experiment: GPx activity level in MCF7 cells; assay type: cell-based, human; settings: MCF7, 25 μM, 48 h
How it was run: as §1

[7] = target: T1, thioredoxin reductase (TrxR) (Homo sapiens, UniProt Q16881); experiment: TrxR activity level in MCF7 cells; assay type: cell-based; settings: MCF7, 25 μM, 48 h
T1 sequence (Q16881 151-649 limits assumed): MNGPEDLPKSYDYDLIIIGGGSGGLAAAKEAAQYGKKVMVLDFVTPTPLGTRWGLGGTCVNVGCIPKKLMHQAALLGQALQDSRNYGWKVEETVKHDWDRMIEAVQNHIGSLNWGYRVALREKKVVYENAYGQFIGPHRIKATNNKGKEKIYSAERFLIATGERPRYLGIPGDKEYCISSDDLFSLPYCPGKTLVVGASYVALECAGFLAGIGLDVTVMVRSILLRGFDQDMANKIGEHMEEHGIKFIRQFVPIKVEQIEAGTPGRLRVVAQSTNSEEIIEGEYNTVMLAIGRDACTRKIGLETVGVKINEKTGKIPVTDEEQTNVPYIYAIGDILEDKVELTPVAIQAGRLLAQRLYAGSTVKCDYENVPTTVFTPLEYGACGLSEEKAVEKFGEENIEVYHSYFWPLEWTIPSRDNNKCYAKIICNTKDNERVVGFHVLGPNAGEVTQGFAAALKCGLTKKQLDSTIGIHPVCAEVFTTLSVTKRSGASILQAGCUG
How it was run: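 MCF7 lysates were prepared in CelLytic M with protease inhibitors after 48 h exposure to 25 μM test compound (0.1% DMSO). Thioredoxin reductase activity in about 100 μg protein was measured with a commercial kit; protein was measured by Bradford. Mean ± SEM, n = 3, versus DMSO control.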

CHO cells [8] = experiment: Single-cell alkaline gel electrophoresis; assay type: cell-based, Chinese Hamster; settings: 10 μM for 2 h, 4 Gy, 0 to 60 min
How it was run: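 CHO cells pretreated with 10 μM test compound for 2 h were washed, then irradiated at 4 Gy (⁶⁰Co, 1 Gy/min) in serum-free medium, with 10% FBS re-added afterwards. At 0, 30 and 60 min, about 15 000 cells in 0.8% low-melting agarose were lysed, electrophoresed under alkaline conditions and stained with SYBR Green II. Tail length and olive tail moment were measured in about 50 cells per slide. Mean ± SEM, n = 3.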

MCF7 cells [9] = experiment: MTT cytotoxicity assay, MCF7; assay type: cell-based, human; settings: read-out: IC50 (half maximal concentration to inhibit proliferation by 50%), 48 h
How it was run: as §2

splenic lymphocytes = experiment: MTT cytotoxicity assay, splenic lymphocytes; assay type: cell-based, BALB/c mice; settings: read-out: IC50 (half maximal concentration to inhibit proliferation by 50%), 48 h
How it was run: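 Splenic lymphocytes freshly isolated from BALB/c mice and kept in RPMI-1640 with FBS and antibiotics at 37 °C in 5% CO2. About 2 × 10^3 cells per well, 12 h, then test compound at 5–100 μM (0.1% DMSO final) for 48 h. MTT absorbance read at 570 nm, with % cytotoxicity relative to the DMSO control. Mean ± SEM, n = 3.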

cells = experiment: Toxicity in cells; assay type: cell-based; settings: up to a concentration of 10 μM
How it was run: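 Cells were seeded at about 2 × 10³ per well and allowed to attach for 12 h. Lines were CHO, A549 and MCF7 in DMEM with 10% FBS, or fresh BALB/c mouse splenic lymphocytes in RPMI-1640. Cells were then exposed to test compound (5–100 μM, 0.1% DMSO) for 48 h. MTT was read at 570 nm, with % cytotoxicity taken versus control. Mean ± SEM, n = 3.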

CHO cells [10] = experiment: Radiation-induced intracellular ROS level; assay type: cell-based, Chinese Hamster; settings: 10 μM for 2 h, 2 Gy, 30 min postirradiation
How it was run: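 CHO cells were pretreated with 10 μM test compound for 2 h and then γ-irradiated. At 30 min postirradiation, 1 × 10⁴ cells were loaded with DCFDA (5 μM) for 30 min at 37 °C. DCF fluorescence was read on a plate reader (excitation 488 nm, emission 530 nm).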

CHO cells [11] = experiment: MTT cytotoxicity assay, CHO; assay type: cell-based, Chinese Hamster; settings: read-out: IC50 (half maximal concentration to inhibit proliferation by 50%), 48 h
How it was run: as §2

rat liver TrxR = target: T2, rat liver TrxR (Rattus norvegicus, UniProt O89049); experiment: TrxR inhibition assay in cell-free system; assay type: biochemical; settings: for inhibition of TrxR: cell-free, rat liver TrxR
T2 sequence (O89049 1-499): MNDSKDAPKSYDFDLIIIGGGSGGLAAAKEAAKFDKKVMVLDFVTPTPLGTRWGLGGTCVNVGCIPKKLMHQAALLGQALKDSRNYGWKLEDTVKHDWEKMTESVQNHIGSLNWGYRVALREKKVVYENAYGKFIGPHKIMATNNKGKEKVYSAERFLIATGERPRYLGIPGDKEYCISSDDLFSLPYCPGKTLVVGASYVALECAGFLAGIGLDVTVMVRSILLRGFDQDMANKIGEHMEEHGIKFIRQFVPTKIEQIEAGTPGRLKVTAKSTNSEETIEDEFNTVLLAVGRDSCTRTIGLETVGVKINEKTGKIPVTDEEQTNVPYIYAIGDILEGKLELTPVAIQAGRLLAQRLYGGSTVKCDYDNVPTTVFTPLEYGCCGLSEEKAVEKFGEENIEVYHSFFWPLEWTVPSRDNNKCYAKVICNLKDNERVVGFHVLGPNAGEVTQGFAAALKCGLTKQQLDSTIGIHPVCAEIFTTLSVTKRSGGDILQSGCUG
How it was run: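 Rat liver TrxR (50 nM) was preincubated at 37 °C for 30 min with 100 μM NADPH and test compound (5–100 μM) in 50 mM Tris–HCl, 1 mM EDTA, pH 7.4 (4% DMSO final). DTNB was then added and TNB formation followed at A412 for 5 min, against a no-enzyme blank and a compound blank. Activity is given as % of control. For reversibility, NADPH was varied 10–100 μM with compound fixed at 50 μM (Lineweaver–Burk).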

Chemical stability [12] = assay type: physicochemical; settings: 10 μM, cell culture medium with 10% FBS, 1% DMSO, 37 °C, in 2.5 h

Hispolon [HS]
increase in GSH/GSSG (MCF7 cells [1]): did not cause any significant change | degraded in phosphate buffer (Chemical stability [2]): 65% | Nuclear division index (NDI) compared to radiation control (CHO cells [3]; 10 μM for 2 h): did not affect this much | reduction in radiation-induced micronuclei formation (CHO cells [3]; 7.5 μM): 20% | reduction in radiation-induced micronuclei formation (CHO cells [3]; 10 μM): 22% | reduction in radiation-induced micronuclei formation (CHO cells [3]; up to 5 μM): did not affect | inhibition of GST activity [4]: did not cause any significant change | mRNA expression of γ-GCL compared to control cells [5]: marginal increase | IC50 (A549 cells): 68 µM | inhibition of GPx activity [6]: did not cause any significant change | percent inhibition in TrxR activity [7]: 58% | DNA damage parameters (TL, OTM) compared to radiation control (CHO cells [8]): significant decrease | IC50 (MCF7 cells [9]): 42 µM | IC50 (splenic lymphocytes): > 100 µM | toxicity in cells (cells): < 10% | reduction in the ROS level compared to radiation control (CHO cells [10]): 40% | IC50 (CHO cells [11]): > 100 µM | nature of TrxR inhibition (rat liver TrxR; NADPH competition experiment, Lineweaver–Burk): reversible inhibition | inhibition of TrxR (rat liver TrxR; 100 μM): 85–95% | inhibition of TrxR (rat liver TrxR; up to a concentration of 50 μM): 15–25% | Vmax (rat liver TrxR; compound 50 μM, NADPH 10–100 μM, unaffected versus control reaction): 1 nmol/min | degraded in culture medium (10% FBS) (Chemical stability [12]): ~30%
